Laboratory results from ChEMBL document CHEMBL1156614, “Discovery of imidazole vinyl pyrimidines as a novel class of kinase inhibitors which inhibit Tie-2 and are orally bioavailable” (Bioorg Med Chem Lett, 2008).

Tests used:
[1] = target: Vascular endothelial growth factor receptor 1 (Homo sapiens, UniProt P17948); assay: Inhibition of recombinant Flt1 expressed in baculovirus-Sf21 system
Outline: (§1)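 Kinase-domain fragments expressed in baculovirus/Sf21 cells. Crude lysates (ice-cold Triton lysis with protease inhibitors, cleared) were diluted 1:200 for Tie-2, 1:400 for KDR and 1:1000 for Flt-1. Reactions ran on synthetic peptide-coated plates in 100 mM Hepes pH 7.4 with 5 µM ATP, 10 mM MnCl2, 0.1 mM vanadate, 0.2 mM DTT and 2.5% final DMSO, at room temperature for 60 min (Tie-2) or 20 min (KDR, Flt-1).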

[2] = target: Vascular endothelial growth factor receptor 2 (Homo sapiens, UniProt P35968); assay: Inhibition of recombinant KDR expressed in baculovirus-Sf21 system; outline: as §1
Chain of Vascular endothelial growth factor receptor 2 (P35968 whole entry): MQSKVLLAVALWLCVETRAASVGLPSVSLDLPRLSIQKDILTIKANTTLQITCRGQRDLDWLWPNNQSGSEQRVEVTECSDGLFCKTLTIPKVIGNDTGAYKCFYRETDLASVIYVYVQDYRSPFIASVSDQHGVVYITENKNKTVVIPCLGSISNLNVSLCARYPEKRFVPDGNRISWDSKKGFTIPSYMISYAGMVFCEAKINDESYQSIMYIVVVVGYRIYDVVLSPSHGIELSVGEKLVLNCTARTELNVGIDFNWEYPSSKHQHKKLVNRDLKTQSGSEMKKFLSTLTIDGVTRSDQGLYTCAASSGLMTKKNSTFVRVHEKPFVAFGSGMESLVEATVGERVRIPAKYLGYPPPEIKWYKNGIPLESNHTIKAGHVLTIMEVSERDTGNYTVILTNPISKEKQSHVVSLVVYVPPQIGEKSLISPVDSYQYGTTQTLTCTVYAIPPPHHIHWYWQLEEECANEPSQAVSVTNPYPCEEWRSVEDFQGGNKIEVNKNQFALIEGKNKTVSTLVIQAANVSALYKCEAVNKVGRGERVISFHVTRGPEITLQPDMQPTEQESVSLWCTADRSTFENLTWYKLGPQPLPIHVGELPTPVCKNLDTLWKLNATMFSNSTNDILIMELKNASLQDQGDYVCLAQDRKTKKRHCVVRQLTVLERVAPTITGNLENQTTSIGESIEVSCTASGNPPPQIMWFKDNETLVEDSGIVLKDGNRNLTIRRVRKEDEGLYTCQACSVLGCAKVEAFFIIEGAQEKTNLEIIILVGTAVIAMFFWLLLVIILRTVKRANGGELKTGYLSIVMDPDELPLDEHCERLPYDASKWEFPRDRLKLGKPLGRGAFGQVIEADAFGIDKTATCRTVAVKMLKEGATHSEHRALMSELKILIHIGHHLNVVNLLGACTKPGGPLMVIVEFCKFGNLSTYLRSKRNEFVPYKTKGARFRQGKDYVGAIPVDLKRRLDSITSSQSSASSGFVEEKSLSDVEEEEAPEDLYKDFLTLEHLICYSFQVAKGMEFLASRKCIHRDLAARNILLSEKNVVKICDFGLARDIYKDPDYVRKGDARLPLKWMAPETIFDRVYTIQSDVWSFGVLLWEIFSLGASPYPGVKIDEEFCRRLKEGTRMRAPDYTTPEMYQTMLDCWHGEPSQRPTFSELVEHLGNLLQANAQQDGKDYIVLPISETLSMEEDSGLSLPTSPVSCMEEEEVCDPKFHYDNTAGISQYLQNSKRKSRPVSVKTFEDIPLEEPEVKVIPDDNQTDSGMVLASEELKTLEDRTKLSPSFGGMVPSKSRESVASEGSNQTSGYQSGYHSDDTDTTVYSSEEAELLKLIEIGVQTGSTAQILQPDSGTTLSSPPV

Angiopoietin-1 receptor [3] = target: T1, Angiopoietin-1 receptor (Homo sapiens, UniProt Q02763); assay: Inhibition of recombinant Tie2 expressed in baculovirus-Sf21 system; outline: as §1
T1 sequence (Q02763 whole entry): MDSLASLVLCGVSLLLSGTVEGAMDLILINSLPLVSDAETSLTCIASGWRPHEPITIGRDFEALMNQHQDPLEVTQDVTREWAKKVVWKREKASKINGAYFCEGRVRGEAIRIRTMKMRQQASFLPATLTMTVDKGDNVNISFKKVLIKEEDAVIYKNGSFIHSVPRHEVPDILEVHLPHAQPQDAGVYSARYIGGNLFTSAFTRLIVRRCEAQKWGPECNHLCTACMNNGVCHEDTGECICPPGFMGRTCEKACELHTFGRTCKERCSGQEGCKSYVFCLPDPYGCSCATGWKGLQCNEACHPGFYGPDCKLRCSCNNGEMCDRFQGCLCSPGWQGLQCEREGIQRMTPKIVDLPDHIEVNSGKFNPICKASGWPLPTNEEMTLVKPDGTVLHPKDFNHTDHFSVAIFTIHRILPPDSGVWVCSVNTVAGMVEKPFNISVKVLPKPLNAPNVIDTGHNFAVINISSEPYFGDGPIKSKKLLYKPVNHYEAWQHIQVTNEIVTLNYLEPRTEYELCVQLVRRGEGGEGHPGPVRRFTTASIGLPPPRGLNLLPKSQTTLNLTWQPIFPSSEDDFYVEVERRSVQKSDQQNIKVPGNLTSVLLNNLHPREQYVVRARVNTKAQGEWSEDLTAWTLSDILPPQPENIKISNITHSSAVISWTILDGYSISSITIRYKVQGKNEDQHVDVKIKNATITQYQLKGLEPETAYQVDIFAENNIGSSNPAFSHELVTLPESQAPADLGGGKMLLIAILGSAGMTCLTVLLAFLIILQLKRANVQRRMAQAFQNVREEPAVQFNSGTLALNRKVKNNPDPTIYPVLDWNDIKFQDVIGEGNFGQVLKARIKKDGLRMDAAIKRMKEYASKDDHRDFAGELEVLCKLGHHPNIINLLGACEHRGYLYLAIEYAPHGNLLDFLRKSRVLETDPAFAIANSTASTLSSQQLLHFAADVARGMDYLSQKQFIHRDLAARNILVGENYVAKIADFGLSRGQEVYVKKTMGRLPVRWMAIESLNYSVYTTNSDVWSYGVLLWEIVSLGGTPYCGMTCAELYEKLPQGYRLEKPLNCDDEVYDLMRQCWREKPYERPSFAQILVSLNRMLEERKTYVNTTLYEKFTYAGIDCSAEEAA

[4] = Cmax in mouse at 1 mg/kg, po by cassette dosing assay; assay type: ADME, organism-based; set-up: dose 1 mg/kg, route oral; details: in vivo
Angiopoietin-1 receptor [5] = target: T1, Angiopoietin-1 receptor; assay: Inhibition of human Tie2 autophosphorylation expressed in CHOK1 cells by ELISA; assay type: cell-based, CHO-K1
Outline: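 CHO-K1 cells stably expressing human Tie-2 were seeded at 6×10^4 cells/well and grown 3 days in DMEM/G418/10% FCS. Compound was added in DMEM with 1% FCS for 45 min at 37 °C. Cells were lysed on ice, and lysate was captured on a human Tie-2 ELISA plate (2 h, room temperature). Phospho-Tie-2 was detected with a rabbit antibody, then anti-rabbit HRP and colour reagent; read at OD450.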

Mus musculus = assay: AUC in mouse at 2 mg/kg by cassette dosing assay; assay type: ADME, organism-based, Plasma; set-up: dose 2 mg/kg; details: in vivo
[6] = Inhibition of p38
[7] = Cmax in mouse at 2 mg/kg by cassette dosing assay; assay type: ADME, organism-based; set-up: dose 2 mg/kg; details: in vivo
[8] = Fraction unbound ligand in mouse; assay type: ADME, organism-based; details: in vivo
HUVEC = assay: Inhibition of growth factor-stimulated proliferation of HUVEC; assay type: functional, cell-based; details: Homo sapiens
[9] = Fraction unbound ligand in rat; assay type: ADME

Chain of Vascular endothelial growth factor receptor 1 (P17948 whole entry, the tested form may be a part): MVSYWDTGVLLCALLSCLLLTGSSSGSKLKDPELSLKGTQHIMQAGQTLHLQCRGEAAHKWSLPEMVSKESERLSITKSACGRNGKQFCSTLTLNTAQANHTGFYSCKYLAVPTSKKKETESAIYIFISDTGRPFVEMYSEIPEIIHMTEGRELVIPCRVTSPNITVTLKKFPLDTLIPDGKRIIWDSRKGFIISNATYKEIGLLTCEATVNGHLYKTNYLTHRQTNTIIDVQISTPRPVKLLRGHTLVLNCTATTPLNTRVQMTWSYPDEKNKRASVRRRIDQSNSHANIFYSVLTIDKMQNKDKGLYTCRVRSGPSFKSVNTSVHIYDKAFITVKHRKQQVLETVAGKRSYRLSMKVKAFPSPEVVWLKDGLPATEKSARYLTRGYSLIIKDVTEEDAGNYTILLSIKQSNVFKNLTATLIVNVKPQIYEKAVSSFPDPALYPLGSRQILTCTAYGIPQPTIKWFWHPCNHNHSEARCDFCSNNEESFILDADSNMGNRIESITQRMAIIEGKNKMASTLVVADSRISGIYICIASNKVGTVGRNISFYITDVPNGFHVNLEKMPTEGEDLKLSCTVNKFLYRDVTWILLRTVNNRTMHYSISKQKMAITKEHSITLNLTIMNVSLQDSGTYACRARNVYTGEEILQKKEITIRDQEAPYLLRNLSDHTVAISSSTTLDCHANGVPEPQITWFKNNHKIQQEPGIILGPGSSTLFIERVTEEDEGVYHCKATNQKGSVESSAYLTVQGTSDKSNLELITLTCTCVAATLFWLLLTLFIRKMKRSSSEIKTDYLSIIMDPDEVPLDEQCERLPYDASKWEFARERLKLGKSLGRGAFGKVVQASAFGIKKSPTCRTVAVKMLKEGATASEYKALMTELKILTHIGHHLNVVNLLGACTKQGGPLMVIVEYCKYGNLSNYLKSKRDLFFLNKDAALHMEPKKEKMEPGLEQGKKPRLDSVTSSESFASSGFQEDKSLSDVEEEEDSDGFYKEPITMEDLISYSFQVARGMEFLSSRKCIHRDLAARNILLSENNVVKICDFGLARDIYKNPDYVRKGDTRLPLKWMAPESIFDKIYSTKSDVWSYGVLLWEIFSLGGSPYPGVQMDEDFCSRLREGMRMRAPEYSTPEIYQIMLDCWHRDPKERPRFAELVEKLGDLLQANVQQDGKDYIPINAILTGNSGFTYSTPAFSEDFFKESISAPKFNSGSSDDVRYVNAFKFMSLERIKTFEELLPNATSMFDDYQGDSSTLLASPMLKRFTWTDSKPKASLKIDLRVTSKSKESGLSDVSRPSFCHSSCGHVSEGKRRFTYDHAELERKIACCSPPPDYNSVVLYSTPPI

SMILES | IC50 [1] [µM] | IC50 [2] [µM] | IC50 (Angiopoietin-1 receptor [3]) [µM] | also measured
Cc1nc2sccn2c1/C=C/c1ccnc(N)n1 | > 100 | 70 | > 100 | –
Cn1cnc(-c2ccccc2)c1CNc1ccnc(N)n1 | > 100 | > 100 | > 100 | –
Nc1nccc(/C=C/c2c(-c3ccccc3)ncn2CC(=O)O)n1 | – | – | 68 | –
Cn1cnc(/C=C/c2ccnc(N)n2)c1-c1ccccc1 | > 100 | 7.8 | > 100 | –
Nc1nccc(/C=C/c2c(-c3ccccc3)nc3sccn23)n1 | 30 | 7 | 6 | Cmax [4]: 290 nM
CNc1nccc(/C=C/c2c(-c3ccccc3)nc3sccn23)n1 | 84 | 17 | 14 | –
Cn1cnc(-c2ccccc2)c1C#Cc1ccnc(N)n1 | 36 | 2.9 | 6.4 | –
Nc1nccc(/C=C/c2c(-c3ccccc3)ncn2Cc2ccccc2)n1 | 31 | 7 | 2.8 | –
Cn1cnc(-c2ccccc2)c1C(=O)Nc1ccnc(N)n1 | > 100 | > 100 | > 100 | –
Nc1nccc(/C=C/c2c(-c3ccccc3)ncn2CCN2CCCC2)n1 | > 100 | 32 | 21 | –
Nc1nccc(/C=C/c2[nH]ncc2-c2ccccc2)n1 | > 100 | > 100 | 64 | –
Nc1nccc(/C=C/c2sccc2-c2ccccc2)n1 | > 100 | > 100 | > 100 | –
Nc1nccc(/C=C/c2[nH]cnc2-c2ccccc2)n1 | 68 | 9.8 | 8.4 | IC50 (Angiopoietin-1 receptor [5]): 0.37 µM
Nc1cc(/C=C/c2c(-c3ccccc3)nc3sccn23)ncn1 | > 100 | 35 | 5.2 | –
CC(Nc1nccc(/C=C/c2c(-c3ccccc3)nc3sccn23)n1)c1ccccc1 (centres undefined) | > 100 | > 100 | > 100 | –
CC(C)(C)C(=O)Nc1nccc(/C=C/c2c(-c3ccccc3)nc3sccn23)n1 | 96 | 13 | 41 | –
Nc1nccc(/C=C/c2c(-c3ccc(F)cc3)nc3sccn23)n1 | – | – | 13 | –
Cn1cnc(-c2ccccc2)c1NC(=O)c1ccnc(N)n1 | > 100 | > 100 | > 100 | –
Nc1nccc(/C=C/c2c(-c3ccccc3)nc3ccccn23)n1 | 79 | 13 | 5.6 | –
Cn1cnc(-c2ccccc2)c1/C=C/c1ccnc(N)n1 | 34 | 3.2 | 3.8 | AUC (Mus musculus): 0.58 µM·h; IC50 [6]: 12 µM; Cmax [7]: 460 nM; IC50 (Angiopoietin-1 receptor [5]): 0.34 µM; fraction unbound [8]: 0.125; IC50 (HUVEC): > 10 µM; fraction unbound [9]: 0.099
C(=C\c1c(-c2ccccc2)nc2sccn12)/c1ccnc(Nc2ccccc2)n1 | > 100 | > 100 | 68 | –
Cn1c(-c2ccccc2)c(/C=C/c2ccnc(N)n2)c2ccccc21 | – | – | 83 | –

More lines, main results first:

IC50 [1] [µM] | IC50 [2] [µM] | IC50 (Angiopoietin-1 receptor [3]) [µM] | SMILES | also measured
> 100 | > 100 | > 100 | Cn1cnc(-c2ccccc2)c1NCCc1ccnc(N)n1 | –
> 100 | > 100 | > 100 | Nc1nccc(/C=C/c2ccsc2-c2ccccc2)n1 | –
66 | > 100 | 55 | Clc1nccc(/C=C/c2c(-c3ccccc3)nc3sccn23)n1 | –
100 | 4.5 | 11 | CC(=O)Nc1nccc(/C=C/c2c(-c3ccccc3)nc3sccn23)n1 | –
> 100 | 77 | 27 | C(=C\c1c(-c2ccccc2)nc2sccn12)/c1ccncn1 | –
> 100 | 31 | > 100 | Nc1nccc(/C=C/c2c(Cl)nc3sccn23)n1 | –
23 | 3.2 | 2.9 | Nc1nccc(/C=C/c2c(-c3ccccc3)nc3n2CCS3)n1 | –
> 100 | > 100 | > 100 | Cn1cnc(-c2ccccc2)c1Nc1ccnc(N)n1 | –
> 100 | > 100 | > 100 | Cn1cnc(-c2ccccc2)c1C1CC1c1ccnc(N)n1 (centres undefined) | –
> 100 | > 100 | > 100 | Nc1ccnc(/C=C/c2c(-c3ccccc3)nc3sccn23)n1 | –
